Measurements as given in ChEMBL document CHEMBL1122444, “Sulfonyliminoimidazolidines. A new class of oral hypoglycemic agents. 2. Mode of action and X-ray structure of 1-[[p-[2-(crotonylamino)ethyl]phenyl]sulfonyl]-3-cyclohexyl-2-iminoimidazolidine” (J Med Chem, 1983).
“And” between values parts separate entries of the source, which are not always exact repeats. Equal entries are not always repeated.

Assays:
Oryctolagus cuniculus [1] = organism: Oryctolagus cuniculus; assay: In vitro insulin release was stimulated by the compound at a concentration of 0.01 mmol/L in rabbit pancreas; format: functional
How it was run: (§1)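 Eight rabbit pancreas pieces, pooled from four rabbits per experiment, were incubated in bicarbonate-buffered medium containing 0.6 g/L glucose. Insulin per flask with compound was divided by basal release, taken as the mean of two preceding 20-min periods without compound. Results are mean ± SEM over n experiments.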

Rattus norvegicus [2] = organism: Rattus norvegicus; assay: Percent change in blood glucose against control; format: functional
How it was run: (§2)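 Female rats (175–195 g) were fasted 6–9 h and given compound orally as a suspension in 0.5% (w/v) methylcellulose (5 mL/kg). Blood glucose was measured enzymatically 45 min after dosing. Values are mean ± SEM, expressed as percent change against the control group.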

Rattus norvegicus [3] = assay: […] in normal rats at a hypoglycemic dose of 0.028 mmol/kg.; format: functional
Rattus norvegicus [4] = organism: Rattus norvegicus; assay: Percent change in plasma insulin against control; format: functional
Rattus norvegicus [5] = assay: Percent change in plasma insulin in normal rats at a hypoglycemic dose of 0.0084 mmol/kg against control
Rattus norvegicus [6] = assay: […] in normal rats at a hypoglycemic dose of 0.0084 mmol/kg; format: functional
Rattus norvegicus [7] = organism: Rattus norvegicus; assay: In vitro inhibition of glucose oxidation by the compound in isolated rat fat cells; format: functional, cell-based
How it was run: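 Epididymal fat cells from five young rats (140–160 g) were isolated by collagenase digestion. They were incubated with D-[1-14C]glucose (40 nCi/flask, 0.1 g glucose/L) across a range of compound concentrations. IC50 was read graphically from % inhibition vs log concentration, reported as mean ± SEM over n experiments.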

Rattus norvegicus [8] = assay: In vivo increase of plasma insulin in normal rats at a hypoglycemic dose of 0.028 […]; format: functional, organism-based
Oryctolagus cuniculus [9] = organism: Oryctolagus cuniculus; assay: In vitro insulin release was stimulated by the compound at a concentration of 0.3 mmol/L in rabbit pancreas; format: functional; how it was run: as §1
Oryctolagus cuniculus [10] = organism: Oryctolagus cuniculus; assay: In vitro insulin release was stimulated by the compound at a concentration of 0.003 mmol/L in rabbit pancreas; format: functional; how it was run: as §1
Rattus norvegicus [11] = assay: In vivo increase of plasma insulin in normal rats at a hypoglycemic dose of 0.0084 […]; format: functional, organism-based
Oryctolagus cuniculus [12] = organism: Oryctolagus cuniculus; assay: In vitro insulin release was stimulated by the compound at a concentration of 0.03 mmol/L in rabbit pancreas; format: functional; how it was run: as §1
Oryctolagus cuniculus [13] = organism: Oryctolagus cuniculus; assay: In vitro insulin release was stimulated by the compound at a concentration of 0.1 mmol/L in rabbit pancreas; format: functional; how it was run: as §1
Rattus norvegicus [14] = assay: In vivo increase of plasma insulin in normal rats at a hypoglycemic dose of 0.18 mmol/kg; format: functional, organism-based
Rattus norvegicus [15] = assay: […] in normal rats at a hypoglycemic dose of 0.18 mmol/kg.; format: functional
Rattus norvegicus [16] = assay: In vivo increase of plasma insulin in normal rats at a hypoglycemic dose of 2.0 mmol/kg; format: functional, organism-based
Rattus norvegicus [17] = assay: Percent change in blood glucose in normal rats at a hypoglycemic dose of 2.0 mmol/kg. against control; format: functional; how it was run: as §2
Rattus norvegicus [18] = assay: […] in normal rats at a hypoglycemic dose of 2.0 mmol/kg; format: functional
Rattus norvegicus [19] = assay: Percent change in blood glucose in normal rats at a hypoglycemic dose of 0.072 mmol/kg against control; format: functional; how it was run: as §2
Rattus norvegicus [20] = assay: […] in normal rats at a hypoglycemic dose of 0.008 mmol/kg.; format: functional
Rattus norvegicus [21] = assay: In vivo increase of plasma insulin in normal rats at a hypoglycemic dose of 0.008 mmol/kg.; format: functional, organism-based
Rattus norvegicus [22] = assay: In vivo increase of plasma insulin in normal rats at a hypoglycemic dose of […].; format: functional, organism-based
Rattus norvegicus [23] = assay: In vivo increase of plasma insulin in normal rats at a hypoglycemic dose of […]; format: functional, organism-based
Oryctolagus cuniculus [24] = organism: Oryctolagus cuniculus; assay: In vitro insulin release was stimulated by the compound at a concentration of 0.1 mmol/L; format: functional; how it was run: as §1
Rattus norvegicus [25] = assay: Percent change in blood glucose in normal rats at a hypoglycemic dose of 0.024 mmol/kg against control; format: functional; how it was run: as §2
Rattus norvegicus [26] = assay: Percent change in blood glucose in normal rats at a hypoglycemic dose of 0.008 mmol/kg against control; format: functional; how it was run: as §2
Rattus norvegicus [27] = assay: […] in normal rats at a hypoglycemic dose of 0.072 mmol/kg.; format: functional
Rattus norvegicus [28] = assay: […] in normal rats at a hypoglycemic dose of 0.024 mmol/kg.; format: functional
Rattus norvegicus [29] = assay: Percent change in blood glucose in normal rats at a hypoglycemic dose of 0.008 mmol/kg. against control; format: functional; conditions: in the assay text read “plasma insulin” for “blood glucose”
Rattus norvegicus [30] = assay: Percent change in blood glucose in normal rats at a hypoglycemic dose of 0.60 mmol/kg against control; format: functional; how it was run: as §2
Rattus norvegicus [31] = assay: In vivo increase of plasma insulin in normal rats at a hypoglycemic dose of 0.60 mmol/kg; format: functional, organism-based
Oryctolagus cuniculus [32] = organism: Oryctolagus cuniculus; assay: In vitro insulin release was stimulated by the compound at a concentration of 0.9 mmol/L in rabbit pancreas; format: functional; how it was run: as §1
Rattus norvegicus [33] = assay: […] in normal rats at a hypoglycemic dose of 0.60 mmol/kg; format: functional
Rattus norvegicus [34] = assay: Percent change in plasma insulin in normal rats at a hypoglycemic dose of 0.60 mmol/kg against control; format: functional
Rattus norvegicus [35] = assay: Blood glucose determined in normal rats at a hypoglycemic dose of 0.17 mmol/kg.
Rattus norvegicus [36] = assay: In vivo increase of plasma insulin in normal rats at a hypoglycemic dose of 0.17 mmol/kg.; format: functional, organism-based

Q: What does the source list for C/C=C/C(=O)NCCc1ccc(S(=O)(=O)N2CCN(C3CCCCC3)C2=N)cc1?
A: Insulin release (Oryctolagus cuniculus [1]): 2.73; Change (Rattus norvegicus [2]): -31% and -42%; Blood glucose (Rattus norvegicus [3]): 3.42 mM; Change (Rattus norvegicus [4]): 397%; Change (Rattus norvegicus [5]): 71%; Blood glucose (Rattus norvegicus [6]): 4.04 mM; IC50 (Rattus norvegicus [7]): 180 µM; Plasma insulin (Rattus norvegicus [8]): 476 pM l-1; Insulin release (Oryctolagus cuniculus [9]): 1.82; Insulin release (Oryctolagus cuniculus [10]): 1.88; Plasma insulin (Rattus norvegicus [11]): 163 pM l-1

Q: Which results are given for COc1cccc(C(=O)NCCc2ccc(S(=O)(=O)N3CCN(C4CCCCC4)C3=N)cc2)c1?
A: Insulin release (Oryctolagus cuniculus [12]): 2.24; Insulin release (Oryctolagus cuniculus [13]): 3.13; Insulin release (Oryctolagus cuniculus [1]): 2.08; IC50 (Rattus norvegicus [7]): 20 µM; Insulin release (Oryctolagus cuniculus [9]): 3.66; Insulin release (Oryctolagus cuniculus [10]): 0.98; Plasma insulin (Rattus norvegicus [14]): 285 pM l-1; Blood glucose (Rattus norvegicus [15]): 3.08 mM

Q: What does the source list for N=C(N)NC(=N)NCCc1ccccc1 [PHENFORMIN]?
A: Plasma insulin (Rattus norvegicus [16]): 86.1 pM l-1; Change (Rattus norvegicus [17]): -10% and -6%; Blood glucose (Rattus norvegicus [18]): 5.52 mM; IC50 (Rattus norvegicus [7]): 180 µM

Q: How did the Insulin release (Oryctolagus cuniculus [12]) turn out when CCCC(=O)NCCc1ccc(S(=O)(=O)N2CCN(C3CCCCC3)C2=N)cc1 was run?
A: 2.18

Q: What about the Change (Rattus norvegicus [19]) of the same molecule?
A: -38%

Q: And the Blood glucose (Rattus norvegicus [20])?
A: 4.86 mM

Q: What about the Plasma insulin (Rattus norvegicus [21]) of the same molecule?
A: 108 pM l-1

Q: What about the Insulin release (Oryctolagus cuniculus [1]) of the same molecule?
A: 1.84

Q: What about the Plasma insulin (Rattus norvegicus [22]) of the same molecule?
A: 310 pM l-1

Q: What about the Plasma insulin (Rattus norvegicus [23]) of the same molecule?
A: 396 pM l-1

Q: And the Insulin release (Oryctolagus cuniculus [24])?
A: 2.51

Q: What about the Change (Rattus norvegicus [25]) of the same molecule?
A: -38%

Q: What about the Change (Rattus norvegicus [26]) of the same molecule?
A: -17%

Q: And the Blood glucose (Rattus norvegicus [27])?
A: 3.63 mM

Q: What about the Blood glucose (Rattus norvegicus [28]) of the same molecule?
A: 3.62 mM

Q: What about the IC50 (Rattus norvegicus [7]) of the same molecule?
A: 71 µM

Q: What about the Insulin release (Oryctolagus cuniculus [9]) of the same molecule?
A: 3.06

Q: And the Insulin release (Oryctolagus cuniculus [10])?
A: 1.02

Q: And the Change (Rattus norvegicus [29])?
A: 12%

Q: What does the source list for N=C1N(C2CCCCC2)CCN1S(=O)(=O)c1ccc(N)cc1?
A: Insulin release (Oryctolagus cuniculus [12]): 1.74; Insulin release (Oryctolagus cuniculus [13]): 3.21; Change (Rattus norvegicus [30]): -21%; Insulin release (Oryctolagus cuniculus [1]): 1.22; Plasma insulin (Rattus norvegicus [31]): 136 pM l-1; Insulin release (Oryctolagus cuniculus [32]): 3.21; IC50 (Rattus norvegicus [7]): 180 µM; Insulin release (Oryctolagus cuniculus [10]): 1.01; Blood glucose (Rattus norvegicus [33]): 4.66 mM; Change (Rattus norvegicus [34]): 42%

Q: Which Insulin release (Oryctolagus cuniculus [13]) does the source give for CCCCNC(=O)NS(=O)(=O)c1ccc(C)cc1 [TOLBUTAMIDE] here?
A: 4.33

Q: And the Insulin release (Oryctolagus cuniculus [1])?
A: 1.81

Q: And the Blood glucose (Rattus norvegicus [35])?
A: 3.86 mmol/L

Q: What about the Insulin release (Oryctolagus cuniculus [32]) of the same molecule?
A: 4.23

Q: What about the Plasma insulin (Rattus norvegicus [36]) of the same molecule?
A: 278 pM l-1

Q: And the IC50 (Rattus norvegicus [7])?
A: > 500 µM

Q: And the Insulin release (Oryctolagus cuniculus [10])?
A: 0.95
